Assay results published in ChEMBL document CHEMBL3259763, “Synthesis and antifilarial activity of chalcone-thiazole derivatives against a human lymphatic filarial parasite, Brugia malayi” (Eur J Med Chem, 2014).
pIC50: −log10 of the molar value. Calls of active or inactive are those of the source. The rule behind the calls is not given here.

Assays:
Brugia malayi [1] = assay: Antifilarial activity against Brugia malayi adult worm assessed as inhibition of parasite motility after 48 hrs by microscopic analysis; format: functional, organism-based
Procedure, shortened: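 Freshly isolated adult female B. malayi were washed in HBSS (pH 7.2) and incubated one worm/ml/well, in triplicate, in HBSS with penicillin/streptomycin. Two-fold dilutions from 0.38-40 µM were given in DMSO (final <0.1%), with DMSO controls. After 48 h, motility was scored 0-4 under a microscope. IC50 was found by linear interpolation of percent inhibition versus DMSO.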

Brugia malayi [2] = assay: Antifilarial activity against Brugia malayi microflilariae worm assessed as inhibition of parasite motility after 48 hrs by microscopic analysis; format: functional, organism-based
Procedure, shortened: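 B. malayi microfilariae were washed in HBSS (pH 7.2) and plated at 40-50 mf/100 µL/well, in triplicate, in HBSS with penicillin/streptomycin. Two-fold dilutions from 0.38-40 µM were given in DMSO (final <0.1%), with DMSO controls, for 48 h at 37 °C, 5% CO2. Motility was scored microscopically, and IC50 was found by linear interpolation over control.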

[3] = (§1) Selectivity index, ratio of CC50 for African green monkey Vero C1008 cells to IC50 for Brugia malayi microflilariae worm; format: functional
Procedure, shortened: (§2)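 SI computed as CC50 (Vero C1008) divided by IC50 against adult worms or mf; IC50 values from 48 h exposure of parasites to two-fold dilutions at 37 °C, with % inhibition vs DMSO-treated worms and linear interpolation.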

[4] = Cytotoxicity against African green monkey Vero C1008 cells assessed as cell death by three-fold serial dilution method; format: cell-based; conditions: chlorocebus sabaeus
Procedure, shortened: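 Vero C1008 cells exposed to three-fold serial dilutions of test agents, starting above 20 x LC100; CC50 obtained by linear interpolation between the concentrations bracketing 50% inhibition.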

Brugia malayi [5] = assay: Antifilarial activity against Brugia malayi adult worm assessed as inhibition of parasite viability after 48 hrs by MTT assay; format: functional
Procedure, shortened: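 Adult female B. malayi washed in HBSS pH 7.2, one worm/mL/well in triplicate, exposed 48 h at 37 °C in 5% CO2 to two-fold dilutions (0.38-40 µM; DEC 15.63-1000 µM) in HBSS with penicillin/streptomycin, DMSO <0.1% final; after motility scoring the same worms taken for MTT reduction; % inhibition vs DMSO control, IC50 by linear interpolation.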

Brugia malayi [6] = assay: Antifilarial activity against Brugia malayi adult worm infected in jird assessed as microfilaricidal activity at 100 mg/kg, sc administered for 5 days starting from day 7/8 post-worm transplantation measured on day 7 post-initiation of drug treatment; format: functional, organism-based; parameters: dose 100 mg/kg
Procedure, shortened: (§3)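 Mf in peritoneal cavity of transplanted jirds were examined on day 7/8 p.i.t. after 5 days of s.c. dosing started on day 7/8; change was expressed as % of the pretreatment mf count.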

Brugia malayi [7] = assay: Antifilarial activity against Brugia malayi adult worm infected in jird assessed as macrofilaricidal efficacy by measuring reduction in adult worm recovery at 100 mg/kg, sc administered for 5 days starting from day 7/8 post-worm transplantation measured on day 60 post-initiation of drug treatment; format: functional; conditions: route subcutaneous
Procedure, shortened: (§4)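 Jirds carrying intraperitoneally transplanted B. malayi (sub-periodic) adults were dosed s.c. for 5 days starting day 7/8 after transplantation; test agents were suspended fresh daily in 0.1% Tween-80, DEC in water, ivermectin in 0.1% Tween-80. Killed day 60 p.i.t.; worms recovered from peritoneal washings were counted, and % reduction was calculated vs vehicle controls (4-8 animals).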

Brugia malayi [8] = assay: Antifilarial activity against Brugia malayi adult worm infected in jird assessed as embryostatic effect at 100 mg/kg, sc administered for 5 days starting from day 7/8 post-worm transplantation (reference value: 9.80 +/- 5.63%); format: functional; conditions: route subcutaneous
Mastomys coucha = assay: Toxicity in Mastomys coucha infected with third stage infective larvae (L3) form of Brugia malayi assessed as normal behaviour at 100 mg/kg, sc administered for 5 days measured on day 91 post-initiation of drug treatment; format: organism-based; parameters: dose 100 mg/kg, route subcutaneous; conditions: in vivo, 120 h
Meriones unguiculatus = assay: Toxicity in jird infected with Brugia malayi adult worm assessed as normal behaviour at 100 mg/kg, sc administered for 5 days starting from day 7/8 post-worm transplantation measured on day 60 post-initiation of drug treatment; format: organism-based; parameters: dose 100 mg/kg, route subcutaneous; conditions: gerbil, in vivo, 120 h
Brugia malayi [9] = assay: Antifilarial activity against third stage infective larvae (L3) form of Brugia malayi infected in Mastomys coucha assessed as reduction in adult worm recovery at 100 mg/kg, sc administered for 5 days measured on day 91 post-initiation of drug treatment; format: functional; conditions: route subcutaneous
Procedure, shortened: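 M. coucha carrying 5-7 month old L3-induced sub-periodic B. malayi infections received 5 days of s.c. dosing (vehicle 0.1% Tween-80; DEC in water). Killed day 91 p.i.t.; adults were recovered from teased heart, lung and testes, and % reduction in recovery was calculated vs vehicle controls.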

Brugia malayi [10] = assay: Antifilarial activity against third stage infective larvae (L3) form of Brugia malayi infected in Mastomys coucha assessed as female sterilizing efficacy at 100 mg/kg, sc administered for 5 days measured on day 91 post-initiation of drug treatment (reference value: 23%); format: functional; conditions: route subcutaneous
[11] = (§5) Selectivity index, ratio of CC50 for African green monkey Vero C1008 cells to IC50 for Brugia malayi adult worm; format: functional; procedure, shortened: as §2
Brugia malayi [12] = assay: Antifilarial activity against Brugia malayi adult worm infected in jird assessed as microfilaricidal activity at 1 mg/kg, sc administered for 5 days starting from day 7/8 post-worm transplantation measured on day 7 post-initiation of drug treatment; format: functional, organism-based; parameters: dose 1 mg/kg; procedure, shortened: as §3
Brugia malayi [13] = assay: Antifilarial activity against Brugia malayi adult worm infected in jird assessed as reduction in adult worm recovery at 1 mg/kg, sc administered for 5 days starting from day 7/8 post-worm transplantation measured on day 60 post-initiation of drug treatment; format: functional, organism-based; parameters: dose 1 mg/kg; procedure, shortened: as §4
Vero C1008 [14] = assay: as §1; format: functional; procedure, shortened: as §2
Brugia malayi [15] = assay: Antifilarial activity against Brugia malayi adult worm infected in jird assessed as embryostatic effect at 1 mg/kg, sc administered for 5 days starting from day 7/8 post-worm transplantation (reference value: 9.80 +/- 5.63%); format: functional, organism-based; parameters: dose 1 mg/kg
Vero C1008 [16] = assay: as §5; format: functional; procedure, shortened: as §2

Molecule | LC100 (Brugia malayi [1]) [µM] | LC100 (Brugia malayi [2]) [µM] | inhibition (Brugia malayi [5]) | inhibition (INH) (Brugia malayi [5]) [%] | also measured
CC(C)(C)c1cc(/C=C/C(=O)c2ccco2)cc(/C=N/c2nccs2)c1O | 40 | 20 | inactive | – | pIC50 (Brugia malayi [2]; Brugia malayi, 48 h): 5.15; Ratio CC50/IC50 [3]: 28.57; CC50 ([4]; Vero C1008 cells): 220 µM
Cc1ccc(C(=O)/C=C/c2cc(/C=N/c3nccs3)c(O)c(C(C)C)c2)cc1 | >40 | >40 | – | – | –
Cc1cc(/C=C/C(=O)c2cccs2)cc(/C=N/c2nccs2)c1O | >40 | >40 | – | – | –
COc1ccc(C(=O)/C=C/c2cc(C)c(O)c(/C=N/c3nccs3)c2)cc1 | >40 | >40 | – | 25 | –
COc1ccc(C(=O)/C=C/c2cc(/C=N/c3nccs3)c(O)c(C(C)C)c2)cc1 | >40 | >40 | – | 61 | –
COc1ccc(C(=O)/C=C/c2cc(/C=N/c3nccs3)c(O)c(C(C)(C)C)c2)cc1 | >40 | 40 | inactive | – | –
IVERMECTIN [listing 1 of 2 here] | – | – | – | – | pIC50 (Brugia malayi [1]): 5.52; pIC50 (Brugia malayi [2]): 5.80; CC50 ([4]; vero): 230 µM
CC(C)c1cc(/C=C/C(=O)c2ccco2)cc(/C=N/c2nccs2)c1O | 10 | 10 | – | 63 | pIC50 (Brugia malayi [1]; Brugia malayi, 48 h): 5.49; pIC50 (Brugia malayi [2]; Brugia malayi, 48 h): 5.46; Activity (Brugia malayi [6]): inactive; Ratio CC50/IC50 [3]: 17; inhibition in vivo at 100 mg/kg (Brugia malayi [7]): 18.2%; CC50 ([4]; Vero C1008 cells): 60 µM; Activity (Brugia malayi [8]): 0%; Activity (Mastomys coucha): Non-toxic; Activity (Meriones unguiculatus): Non-toxic; inhibition in vivo at 100 mg/kg (Brugia malayi [9]): 40.9%; Activity (Brugia malayi [10]): 30%; Ratio CC50/IC50 [11]: 19
Cc1ccc(C(=O)/C=C/c2cc(/C=N/c3nccs3)c(O)c(C(C)(C)C)c2)cc1 | >40 | 40 | inactive | – | –
CC(C)(C)c1cc(/C=C/C(=O)c2cccs2)cc(/C=N/c2nccs2)c1O | 2.5 | 5 | – | 49 | pIC50 (Brugia malayi [1]; Brugia malayi, 48 h): 6.05; pIC50 (Brugia malayi [2]; Brugia malayi, 48 h): 5.74; Ratio CC50/IC50 [3]: 22; CC50 ([4]; Vero C1008 cells): 40 µM; Activity (Brugia malayi [8]): 100%; Activity (Mastomys coucha): Non-toxic; Activity (Meriones unguiculatus): Non-toxic; inhibition in vivo at 100 mg/kg (Brugia malayi [9]): 48.6%; Activity (Brugia malayi [10]): 44%; Ratio CC50/IC50 [11]: 44
IVERMECTIN [listing 2 of 2 here] | 5 | 2.5 | – | – | Activity (Brugia malayi [12]): inactive; inhibition (Brugia malayi [13]): 21.1%; Ratio CC50/IC50 (Vero C1008 [14]): 146; inhibition (Brugia malayi [5]; dose or concentration not given here): 5.8%; Activity (Brugia malayi [15]): 43.2%; Ratio CC50/IC50 (Vero C1008 [16]): 75.4
Cc1cc(/C=C/C(=O)c2ccco2)cc(/C=N/c2nccs2)c1O | >40 | >40 | – | 62 | –
CC(C)c1cc(/C=C/C(=O)c2cccs2)cc(/C=N/c2nccs2)c1O | >40 | >40 | inactive | – | –
CCCc1cc(/C=C/C(=O)c2ccc(C)cc2)cc(/C=N/c2nccs2)c1O | >40 | >40 | inactive | – | –
CCCc1cc(/C=C/C(=O)c2ccc(OC)cc2)cc(/C=N/c2nccs2)c1O | >40 | >40 | inactive | – | –
Cc1ccc(C(=O)/C=C/c2cc(C)c(O)c(/C=N/c3nccs3)c2)cc1 | >40 | >40 | inactive | – | –
